Shown are actives, neighbours in structure and some others; about 1.5% of the full set was active somewhere.
Cneo AK release: Cryptococcus neoformans cell lysis inducers, primary screen, AK release luminescence, single concentration | C. neoformans lysis, adenylate kinase release luminescence, 4 h; normalised: neutral wells 0, clomiphene wells 100 | lysis activity, % at 15 µM | actives 0.2% (n = 360,000);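 active means mean lysis activity across replicates of at least 80%, whatever share of replicates individually reach that level; inactive means mean lysis activity below 80%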
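Material – log-phase Cryptococcus neoformans yeast cells · Input – 5 × 10^6 yeast cells/mL · Medium – fresh YPD growth medium · Doses – single compound concentration per well · Timing – static 4 h at 37 °C with compound, 1 h detection · Detection – adenylate kinase release luminescence · Read-out – signal increase indicating cell lysis · Control set – Clomiphene as positive lysis control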
Wnt bcat act: Wnt/beta-catenin pathway activators, primary screen, cell-based, plate reader, single point | Wnt/beta-catenin reporter cell assay, activator | activation, % at 9.35 µM | actives 1.2% (n = 300,000); in the data active means activation above about 30%, passing the limit was not always enough; inconclusive means no clear call, values can overlap the other calls;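 further: 0% = neutral control wells and 100% = positive control wells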
PGC1a acetyl inh: inhibitors of PGC1a acetylation signal, primary screen, cell-based, U2OS, AlphaScreen, inhibitor mode; AlphaScreen anti-acetyl-lysine; with virally co-expressed GCN5 acetyltransferase; inhibition, % at 15.6 µM; actives 0.17% (n = 350,000);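 active means every replicate shows inhibition of at least 40%; inconclusive means mean inhibition at least 40% but some replicate below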;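 further: 0% = neutral control wells and 100% = positive control wells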
MITF TRPM1 HTS: activators of MITF-driven TRPM1 promoter reporter, primary screen, cell-based, SK-MEL-5, luciferase, single point; SK-MEL-5 TRPM1-promoter luciferase, 24 h; % of positive control, neutral wells = 0; activation, % at 12.5 µM; actives 0.75% (n = 300,000); AID 588334, 2011;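 active means mean activation of at least 80% with every replicate also reaching 80%; inconclusive means mean reaches 80% but some replicate falls short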;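 further: 0% = neutral control wells and 100% = parthenolide positive control wells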
* marks the source's active call; other numbers are inactive results; ? = inconclusive; . = no result given.

SMILES	Cneo AK release	Wnt bcat act	PGC1a acetyl inh	MITF TRPM1 HTS
COc1ccc(CN(C)C[C@@H]2OCCCC[C@H](C)Oc3ccc(NC(=O)Nc4c(C)noc4C)cc3C(=O)N([C@@H](C)CO)C[C@@H]2C)cc1	-2.2	.	-1.0	.
COc1cc2c(cc1OC)CN(c1ncccc1[N+](=O)[O-])CC2	.	22.0	.	92.8*
CCCCN1CCc2c([nH]c3c(C)cccc23)C1=O	1.1	26.8	4.4	92.5*
CCCN1CCC(=O)N([C@H](CSc2ccccc2)CC(C)C)CC1	8.7	15.5	2.3	92.9*
CC(C)NC(=O)N1[C@H](CO)[C@@H](c2ccccc2)C12CN(C(=O)Cc1ccccc1)C2	.	.	-5.8	.
CC1CC(C)CN(C(=O)c2ccc(-c3ccc([N+](=O)[O-])cc3)o2)C1 (configuration not stated)	3.7	6.9	-0.4	72.5
Cc1nn(-c2ccccc2)c(C)c1C(=O)NCCc1ccc(Cl)cc1	0.4	-0.9	-2.6	-9.2
COc1ccc(O)c(/C=N/N2CCCCC2)c1	-1.0	32.7*	0.8	29.7
CC(C)NC(=O)Nc1ccc2c(c1)CC(=O)N([C@@H](C)CO)C[C@H](C)[C@H](CN(C)Cc1ccccc1)O2	-5.0	.	2.3	.
C[C@@H]1CN([C@H](C)CO)C(=O)c2cc(NC(=O)Nc3ccc4c(c3)OCO4)ccc2O[C@@H]1CN(C)Cc1ccc(Oc2ccccc2)cc1	3.0	.	4.8	.
Cc1cccc(C(=O)Nc2nnc(SCC(=O)Nc3ccc4c(c3)oc3ccccc34)s2)c1	.	-1.9	.	14.2
CC(=O)Nc1ccc(-c2cc(NC(C)=O)n(-c3ccccc3)n2)cc1	-1.3	.	6.3	1.6
COc1cccc(-c2noc(-c3ccc4c(c3)OCO4)n2)c1	.	42.0*	-7.4	27.8
O=C(c1ccc(F)cc1)C(CN1CCOCC1)c1ccccc1 (configuration not stated)	-0.8	-11.5	60.1*	-90.3
O=C(/C=C\c1ccco1)NC(=S)Nc1ccccc1O	.	15.8	.	87.8*
CCc1ccc2c(c1)C(=O)c1ccccc1C2=O	.	74.4*	.	34.7
CCSc1ncnc2c1oc1ccccc12	2.9	-0.4	10.7	38.4
CO[C@@H]1CN(C)C(=O)c2cc(NC(=O)Nc3ccccc3F)ccc2OC[C@H](C)N(Cc2ccccc2C(=O)O)C[C@@H]1C	1.7	.	0.5	.
Cc1ccc(NC(=O)c2ccc(N3C(=O)C4CC=C(Cl)CC4C3=O)cc2)cc1 (configuration not stated)	0.5	1.3	1.2	-4.2
CCCCc1ccc(NC(=O)C2CCCO2)cc1 (configuration not stated)	-1.7	.	4.6	105.1*
O=C(NCC[C@@H]1CC[C@H](NS(=O)(=O)c2ccc(F)cc2)[C@@H](CO)O1)c1ccc2c(c1)OCO2	-2.2	.	-2.3	.
COc1ccccc1NC(=O)N[C@H]1C=C[C@H](CC(=O)N2CCC(Cc3ccccc3)CC2)O[C@H]1CO	.	.	7.6	.
O=C1CCN(c2ncccc2[N+](=O)[O-])CC1	.	-1.3	.	9.1
O=C(O)CNC(=O)c1ccc(Sc2ccccc2)c([N+](=O)[O-])c1	.	-1.6	.	6.5
O=S(=O)(NC[C@@H]1[C@@H](c2ccccc2)[C@H](CO)N1CC1CC1)c1ccccc1	107.2*	.	-4.2	.
SMILES	Cneo AK release	Wnt bcat act	PGC1a acetyl inh	MITF TRPM1 HTS
CNC(=O)c1[nH]nc2c1CCc1cc(OC)ccc1-2	-0.2	2.8	-5.0	54.1
Cc1ccccc1NC(=O)Nc1nc2ccc(S(C)(=O)=O)cc2s1	1.5	?	6.7	46.6
CC(C)NC(=O)c1cc(-c2ccc(Br)cc2)on1	-3.1	.	11.5	111.1*
Cc1ccc2oc(-c3ccc(NC(=O)CC(C)C)cc3)nc2c1	-0.2	15.8	-6.9	100.7*
CC(=O)c1c(C)[nH]c(C(=O)Nc2ccc(C)c(C)c2)c1C	0.0	55.4*	-9.4	.
Clc1ccc(-c2csc(Nc3ccccc3)[n+]2Cc2ccco2)c(Cl)c1	.	42.8*	.	88.7*
COc1cccc(NC(=O)CN(C)C(=O)c2ccc3c(c2)CC(c2ccccc2)OC3=O)c1 (configuration not stated)	-1.4	48.3*	0.1	-7.7
O=C(CSc1nc2ccccc2[nH]1)N1CCCCC1	-2.4	.	.	106.0*
COc1ccc(CC(=O)N/N=C/C=C/c2ccc3c(c2)OCO3)cc1OC	0.2	8.9	5.2	.
C/C(=N/NC(=O)Nc1ccccc1)c1ccc(C)cc1	0.1	2.3	-5.4	1.9
C[C@@H](NC(=O)C[C@@H]1CC[C@H]2[C@@H](COC[C@@H](O)CN2Cc2cc(F)ccc2F)O1)c1ccccc1	101.4*	.	-2.8	.
COc1ccc(-c2ccc([C@@H]3[C@@H](CO)N4C(=O)CN(Cc5ccc(C)cc5)C[C@H]34)cc2)cc1	.	.	9.0	.
COc1cccc(OCc2cc(C(=O)NCc3ccccn3)no2)c1	-3.0	16.4	-8.5	110.2*
Cc1ccc(N2C(=O)c3ccccc3NC2(C(=O)O)c2ccccc2)cc1Cl (configuration not stated)	-11.3	56.5*	6.4	34.3
Cc1sc(NC(=O)c2ccc(Br)s2)c(C(N)=O)c1C	-2.4	.	-11.3	26.1
CO[C@H]1CN(C)C(=O)c2cc(NC(=O)NC3CCCC3)ccc2OC[C@@H](C)N(CC2CC2)C[C@H]1C	.	.	-0.3	.
CN1CCN(C(=O)C[C@H]2CC[C@@H]3[C@H](COC[C@@H](O)CN3S(=O)(=O)c3cccc(Cl)c3)O2)CC1	0.0	.	-4.0	.
CCC(=O)N1[C@H](CO)[C@@H](c2ccccc2)[C@H]1CN(C(C)C)S(C)(=O)=O	-2.9	.	17.6	.
Cc1ccc(C(=O)NC2CCCCC2)cc1	-6.4	17.3	12.5	87.6*
c1ccc(C2Nc3ccccc3-c3nc4ccccc4n32)nc1 (configuration not stated)	-2.6	36.8*	-11.7	21.1
CN(C)CCCNC(=O)C[C@@H]1CC[C@H]2[C@H](COc3ccc(NC(=O)C4CCC4)cc3C(=O)N2C)O1	-2.6	.	5.5	.
Cn1c(=NC(=O)c2ccccc2[N+](=O)[O-])sc2cccc(F)c21	.	?	3.1	99.9*
CCc1ccc(NC2=CC(=O)C(=O)c3ccccc32)cc1	.	32.5*	.	-103.3
O=C(C1=C[C@H](C2CC2)C[C@H](OCCCCO)O1)N1CCCC1	14.7	.	8.0	.
CC=Cc1ccc2n(c1=O)C[C@H]1[C@H](CO)[C@@H](C(=O)NC3CCC3)N(Cc3ccncc3)[C@@H]21 (mixture of isomers)	.	.	-8.6	.
SMILES	Cneo AK release	Wnt bcat act	PGC1a acetyl inh	MITF TRPM1 HTS
CC(C)(C)c1ccc(OCCn2ccccc2=O)cc1	-15.4	62.2*	-10.9	.
COc1ccccc1NC(=O)N[C@@H]1CC[C@@H](CCn2cc(C3(O)CCCC3)nn2)O[C@H]1CO	94.3*	.	5.2	.
COc1cc(C(=O)N/N=C/c2ccc(OC(=O)c3cccc(C)c3)cc2)ccc1O	5.7	3.2	.	8.3
Cc1ccc(NC(=S)NC(=O)C2CCC2)cc1C	15.5	21.9	.	112.7*
CN(C(=O)c1cc2c(=O)n3ccccc3nc2n1C)C1CCCCC1	-1.6	37.2*	3.8	68.7
CC(=O)NC(c1cccc(F)c1)c1nc(-c2cccc(C(=O)O)c2)cs1 (configuration not stated)	0.9	-0.3	-13.0	.
CCOC(=O)C1(C)C=C(Nc2cccc(OC)c2)C(=O)N1c1ccccc1 (configuration not stated)	-3.1	42.5*	2.8	.
O=C(O)CN1C(=O)/C(=C\c2ccc(OC(=O)c3ccco3)cc2)SC1=S	-0.3	33.5*	4.6	-1.5

Bioassay records deposited in PubChem BioAssay by Broad Institute.
